Reference: ChEMBL document CHEMBL1137943, “Synthesis and antibacterial activity of O-substituted nocathiacin I derivatives” (Bioorg Med Chem Lett, 2004)
Values after ≈ are worked out from the molar mass of the structure shown.

Key:
[1] = Equilibrium water solubility was determined with amorphous powders at pH 7.1; assay type: ADME
Streptococcus pneumoniae = assay: Minimum concentration required to inhibit visible growth of penicillin-resistant Streptococcus pneumoniae A28272; assay type: functional
Method in brief: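 Serial microbroth dilution in 50% Mueller–Hinton/50% Todd–Hewitt medium; final inoculum about 5 × 10^5 CFU/well; incubated at 35 °C for 18 h in ambient air. MIC is the lowest drug concentration preventing visible growth.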

Staphylococcus aureus = assay: Minimum concentration required to inhibit visible growth of methicillin-sensitive Staphylococcus aureus A15090; assay type: functional
Method in brief: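 Serial microbroth dilution in Mueller–Hinton medium; final inoculum about 5 × 10^5 CFU/well; incubated at 35 °C for 18 h in ambient air. MIC is the lowest drug concentration preventing visible bacterial growth.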

Enterococcus faecalis = assay: Minimum concentration required to inhibit visible growth of Enterococcus faecalis A20688
[2] = Equilibrium water solubility was determined with amorphous powders at pH 3.5; assay type: ADME
Mus musculus [3] = assay: Dose (sc) required against Staphylococcus aureus infected mice; assay type: functional; settings: read-out: PD50
Method in brief: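 Adult female ICR mice infected ip with 5–6 × 10^6 CFU of S. aureus A15090 in 7% hog gastric mucin. Drug in 10% DMSO/5% Tween 80/85% water given sc twice, at 1 and 4 h post-infection. Survival followed for 8 days; 10 mice per group, at least three doses. PD50 (mg/kg) by Spearman–Karber estimator.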

[4] = Equilibrium water solubility was determined with amorphous powders at pH 8.2; assay type: ADME
Mus musculus [5] = assay: Dose (iv) required against Staphylococcus aureus infected mice; assay type: functional; settings: read-out: PD50
[6] = Equilibrium water solubility was determined with amorphous powders at pH 3; assay type: ADME
[7] = Equilibrium water solubility was determined with amorphous powders at pH 6.9; assay type: ADME
[8] = Equilibrium water solubility was determined with amorphous powders at pH 8.5; assay type: ADME
[9] = Equilibrium water solubility was determined with amorphous powders at pH 8.4; assay type: ADME
[10] = Equilibrium water solubility was determined with amorphous powders at pH 4; assay type: ADME

C=C(NC(=O)c1csc(-c2nc3c(cc2O)-c2nc(cs2)C(=O)NC(C(C)O)C(=O)N/C(=C(\C)OC)c2nc(cs2)C(=O)NC2c4nc(cs4)C(=O)NC(COC(=O)c4c5c6c(cccc6n4OC(=O)N(C)CCO)COC(=O)C(OC4CC(C)(O)C(N(C)C)C(C)O4)C2OC5)c2nc-3cs2)n1)C(N)=O (stereo not drawn)
solubility thermodynamic [1]: 3 µg/mL (≈ 1.95 µM)
MIC (Streptococcus pneumoniae): 0.5 ng/mL (≈ 0.000325 µM)
MIC (Staphylococcus aureus): 0.03 µg/mL (≈ 0.0195 µM)
MIC (Enterococcus faecalis): 0.03 µg/mL (≈ 0.0195 µM)

C=C(NC(=O)c1csc(-c2nc3c(cc2O)-c2nc(cs2)C(=O)NC(C(C)O)C(=O)N/C(=C(\C)OC)c2nc(cs2)C(=O)NC2c4nc(cs4)C(=O)NC(COC(=O)c4c5c6c(cccc6n4OC(=O)NCCOCCOCCOCCOCCOCCO)COC(=O)C(OC4CC(C)(O)C(N(C)C)C(C)O4)C2OC5)c2nc-3cs2)n1)C(N)=O (stereo not drawn)
solubility thermodynamic [2]: > 2100 µg/mL
ED50 (Mus musculus [3]): 0.78 mg/kg
MIC (Streptococcus pneumoniae): 3 ng/mL (≈ 0.00172 µM)
MIC (Staphylococcus aureus): 0.06 µg/mL (≈ 0.0344 µM)
MIC (Enterococcus faecalis): 0.06 µg/mL (≈ 0.0344 µM)

C=C(NC(=O)c1csc(-c2nc3c(cc2O)-c2nc(cs2)C(=O)NC(C(C)O)C(=O)N/C(=C(\C)OC)c2nc(cs2)C(=O)NC2c4nc(cs4)C(=O)NC(COC(=O)c4c5c6c(cccc6n4OP([O-])OC)COC(=O)C(OC4CC(C)(O)C(N(C)C)C(C)O4)C2OC5)c2nc-3cs2)n1)C(N)=O.[Na+] (stereo not drawn)
solubility thermodynamic [4]: 5600 µg/mL
ED50 (Mus musculus [5]): 1.6 mg/kg
MIC (Streptococcus pneumoniae): 7 ng/mL
MIC (Staphylococcus aureus): 0.125 µg/mL
MIC (Enterococcus faecalis): 0.25 µg/mL

C=C(NC(=O)c1csc(-c2nc3c(cc2OP(=O)(O)OCCCl)-c2nc(cs2)C(=O)NC(C(C)O)C(=O)N/C(=C(\C)OC)c2nc(cs2)C(=O)NC2c4nc(cs4)C(=O)NC(COC(=O)c4c5c6c(cccc6n4O)COC(=O)C(OC4CC(C)(O)C(N(C)C)C(C)O4)C2OC5)c2nc-3cs2)n1)C(N)=O (stereo not drawn)
MIC (Streptococcus pneumoniae): 30 ng/mL (≈ 0.019 µM)
MIC (Staphylococcus aureus): 1 µg/mL (≈ 0.633 µM)
MIC (Enterococcus faecalis): 1 µg/mL (≈ 0.633 µM)

C=C(NC(=O)c1csc(-c2nc3c(cc2O)-c2nc(cs2)C(=O)NC(C(C)O)C(=O)N/C(=C(\C)OC)c2nc(cs2)C(=O)NC2c4nc(cs4)C(=O)NC(COC(=O)c4c5c6c(cccc6n4OC(=O)NCCCC)COC(=O)C(OC4CC(C)(O)C(N(C)C)C(C)O4)C2OC5)c2nc-3cs2)n1)C(N)=O (stereo not drawn)
MIC (Streptococcus pneumoniae): 7 ng/mL (≈ 0.00456 µM)
MIC (Staphylococcus aureus): 0.001 µg/mL (≈ 0.000651 µM)
MIC (Enterococcus faecalis): 0.03 µg/mL (≈ 0.0195 µM)

C=C(NC(=O)c1csc(-c2nc3c(cc2O)-c2nc(cs2)C(=O)NC(C(C)O)C(=O)N/C(=C(\C)OC)c2nc(cs2)C(=O)NC2c4nc(cs4)C(=O)NC(COC(=O)c4c5c6c(cccc6n4OC(=O)NCCCN4CCN(C)CC4)COC(=O)C(OC4CC(C)(O)C(N(C)C)C(C)O4)C2OC5)c2nc-3cs2)n1)C(N)=O (stereo not drawn)
solubility thermodynamic [6]: > 2300 µg/mL
MIC (Streptococcus pneumoniae): 0.5 ng/mL (≈ 0.000308 µM)
MIC (Staphylococcus aureus): 0.003 µg/mL (≈ 0.00185 µM)
MIC (Enterococcus faecalis): 0.003 µg/mL (≈ 0.00185 µM)

C=C(NC(=O)c1csc(-c2nc3c(cc2OP(=O)(O)OCCCl)-c2nc(cs2)C(=O)NC(C(C)O)C(=O)N/C(=C(\C)OC)c2nc(cs2)C(=O)NC2c4nc(cs4)C(=O)NC(COC(=O)c4c5c6c(cccc6n4OP(=O)(O)OCCCl)COC(=O)C(OC4CC(C)(O)C(N(C)C)C(C)O4)C2OC5)c2nc-3cs2)n1)C(N)=O (stereo not drawn)
MIC (Streptococcus pneumoniae): 500 ng/mL (≈ 0.29 µM)
MIC (Staphylococcus aureus): 4 µg/mL (≈ 2.32 µM)
MIC (Enterococcus faecalis): 4 µg/mL (≈ 2.32 µM)

C=C(NC(=O)c1csc(-c2nc3c(cc2O)-c2nc(cs2)C(=O)NC(C(C)O)C(=O)N/C(=C(\C)OC)c2nc(cs2)C(=O)NC2c4nc(cs4)C(=O)NC(COC(=O)c4c5c6c(cccc6n4OP(=O)(O)OCCCl)COC(=O)C(OC4CC(C)(O)C(N(C)C)C(C)O4)C2OC5)c2nc-3cs2)n1)C(N)=O (stereo not drawn)
solubility thermodynamic [7]: 530 µg/mL (≈ 335 µM)
ED50 (Mus musculus [3]): > 10 mg/kg
MIC (Streptococcus pneumoniae): 30 ng/mL (≈ 0.019 µM)
MIC (Staphylococcus aureus): 0.25 µg/mL (≈ 0.158 µM)
MIC (Enterococcus faecalis): 0.5 µg/mL (≈ 0.316 µM)

C=C(NC(=O)c1csc(-c2nc3c(cc2O)-c2nc(cs2)C(=O)NC(C(C)O)C(=O)N/C(=C(\C)OC)c2nc(cs2)C(=O)NC2c4nc(cs4)C(=O)NC(COC(=O)c4c5c6c(cccc6n4OC(=O)NCCOCCOCCOCCOC)COC(=O)C(OC4CC(C)(O)C(N(C)C)C(C)O4)C2OC5)c2nc-3cs2)n1)C(N)=O (stereo not drawn)
MIC (Streptococcus pneumoniae): 15 ng/mL (≈ 0.00898 µM)
MIC (Staphylococcus aureus): 0.125 µg/mL (≈ 0.0748 µM)
MIC (Enterococcus faecalis): 0.125 µg/mL (≈ 0.0748 µM)

C=C(NC(=O)c1csc(-c2nc3c(cc2O)-c2nc(cs2)C(=O)NC(C(C)O)C(=O)N/C(=C(\C)OC)c2nc(cs2)C(=O)NC2c4nc(cs4)C(=O)NC(COC(=O)c4c5c6c(cccc6n4OC(=O)NC)COC(=O)C(OC4CC(C)(O)C(N(C)C)C(C)O4)C2OC5)c2nc-3cs2)n1)C(N)=O (stereo not drawn)
MIC (Streptococcus pneumoniae): 1 ng/mL (≈ 0.000669 µM)
MIC (Staphylococcus aureus): 0.125 µg/mL (≈ 0.0836 µM)
MIC (Enterococcus faecalis): 0.06 µg/mL (≈ 0.0401 µM)

C=C(NC(=O)c1csc(-c2nc3c(cc2OP([O-])OC)-c2nc(cs2)C(=O)NC(C(C)O)C(=O)N/C(=C(\C)OC)c2nc(cs2)C(=O)NC2c4nc(cs4)C(=O)NC(COC(=O)c4c5c6c(cccc6n4OP([O-])OC)COC(=O)C(OC4CC(C)(O)C(N(C)C)C(C)O4)C2OC5)c2nc-3cs2)n1)C(N)=O.[Na+].[Na+] (stereo not drawn)
solubility thermodynamic [8]: > 10000 µg/mL
ED50 (Mus musculus [5]): 5.9 mg/kg
MIC (Streptococcus pneumoniae): 3 ng/mL
MIC (Staphylococcus aureus): 0.25 µg/mL
MIC (Enterococcus faecalis): 0.25 µg/mL

C=C(NC(=O)c1csc(-c2nc3c(cc2OP([O-])OC)-c2nc(cs2)C(=O)NC(C(C)O)C(=O)N/C(=C(\C)OC)c2nc(cs2)C(=O)NC2c4nc(cs4)C(=O)NC(COC(=O)c4c5c6c(cccc6n4O)COC(=O)C(OC4CC(C)(O)C(N(C)C)C(C)O4)C2OC5)c2nc-3cs2)n1)C(N)=O.[Na+] (stereo not drawn)
solubility thermodynamic [9]: > 2200 µg/mL
ED50 (Mus musculus [5]): 0.26 mg/kg
MIC (Streptococcus pneumoniae): 60 ng/mL
MIC (Staphylococcus aureus): 0.125 µg/mL
MIC (Enterococcus faecalis): 0.25 µg/mL

C=C(NC(=O)c1csc(-c2nc3c(cc2O)-c2nc(cs2)C(=O)N[C@@H]([C@@H](C)O)C(=O)N/C(=C(\C)OC)c2nc(cs2)C(=O)N[C@@H]2c4nc(cs4)C(=O)N[C@@H](COC(=O)c4c5c6c(cccc6n4O)COC(=O)[C@@H](O[C@H]4C[C@](C)(O)[C@H](N(C)C)[C@H](C)O4)[C@H]2OC5)c2nc-3cs2)n1)C(N)=O [MJ347-81F4 A]
solubility thermodynamic [10]: 340 µg/mL (≈ 237 µM)
ED50 (Mus musculus [5]): 0.2 mg/kg
MIC (Streptococcus pneumoniae): 2 ng/mL (≈ 0.00139 µM)
MIC (Staphylococcus aureus): 0.007 µg/mL (≈ 0.00487 µM)
MIC (Enterococcus faecalis): 0.03 µg/mL (≈ 0.0209 µM)
